Holding throughout (assay type): functional, organism-based
Assay [1] deals with Vibrio fluvialis. Briefly: In vitro antibacterial activity against Vibrio fluvialis in test 1; - indicates No activity. In outline:
(§1)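 Five microlitres of compound stock (about 0.2 mg) combined with bacterial suspension in Tris-buffered saline (0.8 OD at 580 nm). Mixture incubated 14 h at 14 °C, then plated on TCBS agar (thiosulphate–citrate–bile salt–sucrose) to read bactericidal activity.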

Assay [2] has as its system Escherichia coli. As to the kind of experiment: In vitro antibacterial activity against Escherichia coli in test 1; ++ indicates mild activity. The procedure, abridged:
as §1

In assay [3] the test system is Escherichia coli. As to the kind of experiment: In vitro antibacterial activity against Escherichia coli in test 2; ++ indicates mild activity. In outline: as §1
In assay [4] the test system is Vibrio fluvialis. Briefly: In vitro antibacterial activity against Vibrio fluvialis in test 2; - indicates No activity. The procedure, abridged: as §1
Assay [5] concerns Pseudomonas sp. Briefly: n vitro antibacterial activity of (25:50%) of compounds against Pseudomonas species at a concentration of 2 mg/mL; + indicates No activity. The procedure, abridged:
as §1

Assay [6] has as its system Vibrio fluvialis. Briefly: In vitro antibacterial activity of (50:50%) of compounds against Vibrio fluvialis at a concentration of 2 mg/mL; - indicates No activity. In outline: as §1
In assay [7] the test system is Vibrio mimicus. Briefly: n vitro antibacterial activity of (25:50%) of compounds against Vibrio mimicus at a concentration of 2 mg/mL; + indicates No activity. In outline: as §1
The subject of assay [8] is Vibrio anguillarum. Briefly: In vitro antibacterial activity of (50:50%) of compounds against Vibrio anguillarum at a concentration of 2 mg/mL; - indicates No activity. The procedure, abridged: as §1
Assay [9] concerns Vibrio alginolyticus. As to the kind of experiment: In vitro antibacterial activity of (50:50%) of compounds against Vibrio alginolyticus at a concentration of 2 mg/mL; - indicates No activity. The procedure, abridged: as §1
In assay [10] the test system is Vibrio anguillarum. Briefly: n vitro antibacterial activity of (25:50%) of compounds against Vibrio anguillarum at a concentration of 2 mg/mL; + indicates No activity. In outline:
as §1

Assay [11] has as its system Vibrio fluvialis. Briefly: n vitro antibacterial activity of (25:50%) of compounds against Vibrio fluvialis at a concentration of 2 mg/mL; + indicates No activity. The procedure, abridged:
as §1

Assay [12] relates to Vibrio alginolyticus. As to the kind of experiment: n vitro antibacterial activity of (25:50%) of compounds against Vibrio alginolyticus at a concentration of 2 mg/mL; + indicates No activity. In outline: as §1
The test system of assay [13] is Vibrio mimicus. Briefly: In vitro antibacterial activity of (50:50%) of compounds against Vibrio mimicus at a concentration of 2 mg/mL; - indicates No activity. The procedure, abridged: as §1
The test system of assay [14] is Escherichia coli. As to the kind of experiment: n vitro antibacterial activity of (25:50%) of compounds against Escherichia coli at a concentration of 2 mg/mL; + indicates No activity. The procedure, abridged: as §1
Assay [15] deals with Pseudomonas sp. As to the kind of experiment: In vitro antibacterial activity of (50:50%) of compounds against Pseudomonas species at a concentration of 2 mg/mL; - indicates No activity. The procedure, abridged: as §1
The subject of assay [16] is Vibrio vulnificus. As to the kind of experiment: In vitro antibacterial activity of (50:50%) of compounds against Vibrio vulnificus at a concentration of 2 mg/mL; - indicates No activity. The procedure, abridged:
as §1

The test system of assay [17] is Escherichia coli. As to the kind of experiment: In vitro antibacterial activity of (50:50%) of compounds against Escherichia coli at a concentration of 2 mg/mL; - indicates No activity. In outline: as §1
For assay [18], the system named is Vibrio parahaemolyticus. Briefly: In vitro antibacterial activity of (50:50%) of compounds against Vibrio parahaemolyticus at a concentration of 2 mg/mL; - indicates No activity. In outline: as §1
Assay [19] concerns Vibrio vulnificus. As to the kind of experiment: n vitro antibacterial activity of (25:50%) of compounds against Vibrio vulnificus at a concentration of 2 mg/mL; + indicates No activity. The procedure, abridged:
as §1

In assay [20] the test system is Vibrio parahaemolyticus. Briefly: n vitro antibacterial activity of (25:50%) of compounds against Vibrio parahaemolyticus at a concentration of 2 mg/mL; + indicates No activity. The procedure, abridged:
as §1

The subject of assay [21] is Vibrio vulnificus. Briefly: In vitro antibacterial activity against Vibrio vulnificus at a concentration of 2 mg/mL; - indicates No activity. The procedure, abridged:
as §1

Assay [22] deals with Pseudomonas sp. Briefly: In vitro antibacterial activity against Pseudomonas species at a concentration of 2 mg/mL; - indicates No activity. The procedure, abridged:
as §1

Assay [23] has as its system Escherichia coli. As to the kind of experiment: In vitro antibacterial activity against Escherichia coli at a concentration of 2 mg/mL; - indicates No activity. In outline:
as §1

Assay [24] has as its system Vibrio alginolyticus. As to the kind of experiment: In vitro antibacterial activity against Vibrio alginolyticus at a concentration of 2 mg/mL; - indicates No activity. In outline:
as §1

Assay [25] concerns Vibrio anguillarum. As to the kind of experiment: In vitro antibacterial activity against Vibrio anguillarum at a concentration of 2 mg/mL; - indicates No activity. In outline: as §1
The test system of assay [26] is Vibrio fluvialis. Briefly: In vitro antibacterial activity against Vibrio fluvialis at a concentration of 2 mg/mL; - indicates No activity. In outline: as §1
The subject of assay [27] is Vibrio parahaemolyticus. Briefly: In vitro antibacterial activity against Vibrio parahaemolyticus at a concentration of 2 mg/mL; - indicates No activity. The procedure, abridged:
as §1

The test system of assay [28] is Vibrio mimicus. As to the kind of experiment: In vitro antibacterial activity against Vibrio mimicus at a concentration of 2 mg/mL; - indicates No activity. In outline:
as §1

Turning to `c1ccc([C@H]2Nc3ccccc3[C@@H]3OCCC[C@H]23)cc1`, the Activity entry in the assay with Vibrio fluvialis [1] was “Not toxic”; with Escherichia coli [2], “mild activity”; in the assay on Escherichia coli [3], “mild activity”; in the assay with Vibrio fluvialis [4], “Not toxic”.
As to `c1ccc([C@@H]2Nc3ccccc3[C@@H]3OCCC[C@H]23)cc1.c1ccc([C@H]2Nc3ccccc3[C@@H]3OCCC[C@H]23)cc1`, the Activity result in the assay on Pseudomonas sp. [5] is “No activity”; with Vibrio fluvialis [6], “Not toxic”; in the assay on Vibrio mimicus [7] it was “No activity”; with Vibrio anguillarum [8] it was “Not toxic”; with Vibrio alginolyticus [9], “Not toxic”; in the assay on Vibrio anguillarum [10], “No activity”. The Activity entry was “No activity” in the assay with Vibrio fluvialis [11]; “No activity” with Vibrio alginolyticus [12]; “Not toxic” with Vibrio mimicus [13]; “No activity” in the assay with Escherichia coli [14]; “Not toxic” in the assay on Pseudomonas sp. [15]; “Not toxic” in the assay on Vibrio vulnificus [16]. The Activity result with Escherichia coli [17] was “Not toxic”; with Vibrio parahaemolyticus [18], “Not toxic”; in the assay with Vibrio vulnificus [19] it was “No activity”; in the assay on Vibrio parahaemolyticus [20] it was “No activity”.
Take `c1ccc([C@@H]2Nc3ccccc3[C@@H]3OCCC[C@H]23)cc1`: the Activity entry with Vibrio vulnificus [21], in the assay on Pseudomonas sp. [22], with Escherichia coli [23], in the assay with Vibrio alginolyticus [24], with Vibrio anguillarum [25] and with Vibrio fluvialis [26] was “Not toxic” each time. Moreover, the Activity result with Vibrio parahaemolyticus [27] and in the assay on Vibrio mimicus [28] was “Not toxic” in each case.

(Values after ChEMBL document CHEMBL1147533, “Highly diastereoselective inverse electron demand (IED) Diels-Alder reaction mediated by chiral salen-AlCl complex: the first, target-oriented synthesis of pyranoquinolines as potential antibacterial agents” (Bioorg Med Chem Lett, 2004).)
